Measurements reported in ChEMBL document CHEMBL3259732, “Vascular effects of diphenylmethoxypiperidine-derived dopamine uptake inhibitors” (2014).
Active and inactive are the calls of the source. No cut-off for these calls is given here.

How the values were obtained:
Assay type in all cases: functional
Rattus norvegicus = organism: Rattus norvegicus; experiment: (§1) Vascular activity in receptor-independent rat mesenteric resistance artery assessed as inhibition of KCl-induced contraction at 3 x 10^-6 M after 5 mins
Procedure, shortened: (§2)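 Receptor-independent response in rat mesenteric resistance arteries normalized to optimal diameter at 100 mmHg transmural pressure. After pre-incubation with test agent at 3 x 10^-6 M, maximal contraction to 75 mM KCl was recorded. Block was judged against control arteries, p<0.05.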

[1] = Vascular activity in receptor-dependent rat mesenteric resistance artery assessed as inhibition of noradrenaline-induced contraction at 3 x 10^-6 M after 5 mins
Procedure, shortened: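 Rat mesenteric resistance arteries set to optimal diameter (OD = 0.9 L100, from the diameter at 100 mmHg transmural pressure). Rings pre-incubated with test agent at 3 x 10^-6 M, then given a dose–response curve to noradrenaline as the receptor-dependent contraction. Inhibition read against control arteries, p<0.05.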

[2] = Vascular activity in receptor-dependent rat mesenteric resistance artery assessed as inhibition of noradrenaline-induced contraction at 3 x 10^-6 M after 5 mins relative to maximal response to KCl; set-up: scale not given: the % may be the effect or the level left
[3] = as §1; procedure, shortened: as §2

SMILES: CCCCN1CCC(OC(c2ccc(Cl)cc2)c2ccc(Cl)cc2)CC1
- inhibition (Rattus norvegicus): Active
- pD2 [1]: 4.26
- Activity [2]: 99%

SMILES: CC(C)N1CCC(OC(c2ccc(F)cc2)c2ccc(F)cc2)CC1
- inhibition (Rattus norvegicus): Active
- pD2 [1]: 4.48
- Activity [2]: 121%

SMILES: NC[C@H](O)c1ccc(O)c(O)c1.O=C(O)C(O)C(O)C(=O)O
- pD2 [1]: 5.95
- Activity [2]: 122%

SMILES: COC(=O)[C@H]1[C@@H](OC(=O)c2ccccc2)C[C@@H]2CC[C@H]1N2C [COCAINE]
- inhibition (Rattus norvegicus): inactive
- pD2 [1]: 6.52
- Activity [2]: 130%

SMILES: CN1CCC(OC(c2ccccc2)c2ccccc2)CC1 [DIPHENYLPYRALINE]
- inhibition at 3 µM [3]: 70%
- pD2 [1]: 5.38
- Activity [2]: 129%

SMILES: CN1CCC(OC(c2ccccc2)c2ccc(Cl)cc2)CC1 (stereo not drawn)
- inhibition at 3 µM [3]: 70%
- pD2 [1]: 5.08
- Activity [2]: 113%

SMILES: CN1CCC(OC(c2ccc(F)cc2)c2ccc(F)cc2)CC1
- inhibition at 3 µM [3]: 70%
- pD2 [1]: 5.1
- Activity [2]: 121%

SMILES: Fc1ccc(C(OC2CCNCC2)c2ccc(F)cc2)cc1
- inhibition at 3 µM [3]: 70%
- pD2 [1]: 5.17
- Activity [2]: 116%
